Laboratory results as given in ChEMBL document CHEMBL1124510, “(+/-)-7-chloro-8-hydroxy-1-(4'-[125I]iodophenyl)-3-methyl-2,3,4,5- tetrahydro-1H-3-benzazepine: a potential CNS D-1 dopamine receptor imaging agent” (J Med Chem, 1989).
Blank lines part the entries; values can stand above or below the compound they belong to.

What was measured:
D(1A) dopamine receptor [1] = biological target: T1, D(1A) dopamine receptor (Rattus norvegicus, UniProt P18901); experiment: In vitro binding affinity towards Dopamine receptor D1 by displacing [125I]FISCH radioligand in rat striatal homogenate
Method in brief: (§1)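 Assay buffer 50 mM Tris pH 7.4 with NaCl, KCl, CaCl2 and MgCl2, 40-60 μg protein. Incubated 20 min at 37 °C with stirring, then vacuum-filtered on GF/B filters pretreated with 0.2% protamine sulfate and washed with cold Tris.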

Rattus norvegicus [2] = species: Rattus norvegicus; experiment: (§2) In vitro binding affinity to the rat striatal homogenate.
Method in brief: (§3)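 Saturation binding of [125I]FISCH to male Sprague-Dawley rat (200-250 g) striatal membranes. Tissue homogenized in ice-cold 50 mM Tris-HCl pH 7.4, pelleted twice at 20000g. Assay buffer 50 mM Tris pH 7.4, 120 mM NaCl, 5 mM KCl, 2 mM CaCl2, 1 mM MgCl2, with 40-60 μg protein. Incubated 20 min at 37 °C with stirring, then filtered through protamine-treated GF/B filters. Specific binding gives […].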

Rattus norvegicus [3] = experiment: In vivo biodistribution in rats after an intravenous injection at 60 min was determined in kidney; Expressed as percent dose/organ; format: ADME, organism-based; details: 1 h
Method in brief: (§4)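 [125I]FISCH in 0.2 mL saline was injected into the femoral vein of male Sprague-Dawley rats (225-300 g) under halothane. Rats were killed by cardiac excision at set times. Organs were weighed and gamma-counted against diluted aliquots of the dose. Blood and muscle totals assume 7% and 40% of body weight. Results are averages of six rats ± SD.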

Rattus norvegicus [4] = experiment: In vivo biodistribution in rats after an intravenous injection at 2 min was determined in thyroid; Expressed as percent dose/organ; format: ADME, organism-based, Thyroid gland; method in brief: as §4
Rattus norvegicus [5] = experiment: In vivo biodistribution in rats after an intravenous injection at 2 min was determined in brain; Expressed as percent dose/organ; format: ADME, organism-based; method in brief: as §4
Rattus norvegicus [6] = experiment: In vivo biodistribution in rats after an intravenous injection at 2 min was determined in blood; Expressed as percent dose/organ; format: ADME, organism-based; method in brief: as §4
Rattus norvegicus [7] = experiment: In vivo biodistribution in rats after an intravenous injection at 15 min was determined in skin; Expressed as percent dose/organ; format: ADME, organism-based; details: 0.25 h; method in brief: as §4
Rattus norvegicus [8] = species: Rattus norvegicus; experiment: Selectivity ratio for biodistribution in brain and blood of rats after 2 minutes; Expressed as percent dose/gram ratio; format: ADME, organism-based
Method in brief: (§5)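 After femoral iv injection of [125I]FISCH in saline into halothane-anesthetized male Sprague-Dawley rats, tissues were weighed and gamma-counted. Percent dose/gram was calculated against the diluted injected dose, and the ratio was taken from the percent dose/gram values.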

Rattus norvegicus [9] = experiment: In vivo biodistribution in rats after an intravenous injection at 60 min was determined in skin; Expressed as percent dose/organ; format: ADME, organism-based; details: 1 h; method in brief: as §4
Rattus norvegicus [10] = experiment: In vivo biodistribution in rats after an intravenous injection at 60 min was determined in brain; Expressed as percent dose/organ; format: ADME, organism-based; details: 1 h; method in brief: as §4
Rattus norvegicus [11] = experiment: In vivo biodistribution in rats after an intravenous injection at 60 min was determined in heart; Expressed as percent dose/organ; format: ADME, organism-based; details: 1 h; method in brief: as §4
Rattus norvegicus [12] = experiment: In vivo biodistribution in rats after an intravenous injection at 2 min was determined in heart; Expressed as percent dose/organ; format: ADME, organism-based; method in brief: as §4
Rattus norvegicus [13] = experiment: In vivo biodistribution in rats after an intravenous injection at 15 min was determined in spleen; Expressed as percent dose/organ; format: ADME, organism-based; details: 0.25 h; method in brief: as §4
Rattus norvegicus [14] = experiment: In vivo biodistribution in rats after an intravenous injection at 2 min was determined in kidney; Expressed as percent dose/organ; format: ADME, organism-based; method in brief: as §4
Rattus norvegicus [15] = experiment: In vivo biodistribution in rats after an intravenous injection at 60 min was determined in spleen; Expressed as percent dose/organ; format: ADME, organism-based; details: 1 h; method in brief: as §4
Rattus norvegicus [16] = experiment: In vivo biodistribution in rats after an intravenous injection at 15 min was determined in heart; Expressed as percent dose/organ; format: ADME, organism-based; details: 0.25 h; method in brief: as §4
Rattus norvegicus [17] = experiment: In vivo biodistribution in rats after an intravenous injection at 2 min was determined in skin; Expressed as percent dose/organ; format: ADME, organism-based; method in brief: as §4
Rattus norvegicus [18] = species: Rattus norvegicus; experiment: Selectivity ratio for biodistribution in brain and blood of rats after 60 minutes; Expressed as percent dose/gram ratio; format: ADME, organism-based; details: 1 h; method in brief: as §5
Rattus norvegicus [19] = experiment: In vivo biodistribution in rats after an intravenous injection at 2 min was determined in liver; Expressed as percent dose/organ; format: ADME, organism-based; method in brief: as §4
Rattus norvegicus [20] = experiment: In vivo biodistribution in rats after an intravenous injection at 60 min was determined in muscle; Expressed as percent dose/organ; format: ADME, organism-based, Muscle tissue; details: 1 h; method in brief: as §4
Rattus norvegicus [21] = experiment: In vivo biodistribution in rats after an intravenous injection at 15 min was determined in lung; Expressed as percent dose/organ; format: ADME, organism-based; details: 0.25 h; method in brief: as §4
Rattus norvegicus [22] = experiment: In vivo biodistribution in rats after an intravenous injection at 2 min was determined in spleen; Expressed as percent dose/organ; format: ADME, organism-based; method in brief: as §4
Rattus norvegicus [23] = experiment: In vivo biodistribution in rats after an intravenous injection at 15 min was determined in muscle; Expressed as percent dose/organ; format: ADME, organism-based, Muscle tissue; details: 0.25 h; method in brief: as §4
Rattus norvegicus [24] = experiment: In vivo biodistribution in rats after an intravenous injection at 60 min was determined in lung; Expressed as percent dose/organ; format: ADME, organism-based; details: 1 h; method in brief: as §4
Rattus norvegicus [25] = species: Rattus norvegicus; experiment: Selectivity ratio for biodistribution in brain and blood of rats after 15 minutes; Expressed as percent dose/gram ratio; format: ADME, organism-based; details: 0.25 h; method in brief: as §5
Rattus norvegicus [26] = experiment: In vivo biodistribution in rats after an intravenous injection at 2 min was determined in lung; Expressed as percent dose/organ; format: ADME, organism-based; method in brief: as §4
Rattus norvegicus [27] = experiment: In vivo biodistribution in rats after an intravenous injection at 15 min was determined in liver; Expressed as percent dose/organ; format: ADME, organism-based; details: 0.25 h; method in brief: as §4
Rattus norvegicus [28] = experiment: In vivo biodistribution in rats after an intravenous injection at 15 min was determined in blood; Expressed as percent dose/organ; format: ADME, organism-based; details: 0.25 h; method in brief: as §4
D(1A) dopamine receptor [29] = biological target: T1, D(1A) dopamine receptor; experiment: In vitro binding affinity to the rat striatal homogenate; method in brief: as §3
Rattus norvegicus [30] = experiment: In vivo biodistribution in rats after an intravenous injection at 15 min was determined in kidney; Expressed as percent dose/organ; format: ADME, organism-based; details: 0.25 h; method in brief: as §4
Rattus norvegicus [31] = experiment: In vivo biodistribution in rats after an intravenous injection at 60 min was determined in blood; Expressed as percent dose/organ; format: ADME, organism-based; details: 1 h; method in brief: as §4
Rattus norvegicus [32] = experiment: In vivo biodistribution in rats after an intravenous injection at 60 min was determined in thyroid; Expressed as percent dose/organ; format: ADME, organism-based, Thyroid gland; details: 1 h; method in brief: as §4
Rattus norvegicus [33] = experiment: In vivo biodistribution in rats after an intravenous injection at 60 min was determined in liver; Expressed as percent dose/organ; format: ADME, organism-based; details: 1 h; method in brief: as §4
Rattus norvegicus [34] = experiment: In vivo biodistribution in rats after an intravenous injection at 15 min was determined in thyroid; Expressed as percent dose/organ; format: ADME, organism-based, Thyroid gland; details: 0.25 h; method in brief: as §4
Rattus norvegicus [35] = experiment: In vivo biodistribution in rats after an intravenous injection at 15 min was determined in brain; Expressed as percent dose/organ; format: ADME, organism-based; details: 0.25 h; method in brief: as §4
Rattus norvegicus [36] = experiment: In vivo biodistribution in rats after an intravenous injection at 2 min was determined in muscle; Expressed as percent dose/organ; format: ADME, organism-based, Muscle tissue; method in brief: as §4
D(1A) dopamine receptor [37] = biological target: T1, D(1A) dopamine receptor; experiment: as §2
D(1A) dopamine receptor [38] = biological target: T1, D(1A) dopamine receptor; experiment: In vitro binding affinity towards dDopamine receptor D1 by displacing [125I]FISCH radioligand in rat striatal homogenate
Method in brief: as §1, with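 “Competition against 0.15-0.30 nM [125I]FISCH on rat striatal membranes, each competitor at 7-11 concentrations. Assay” for “Assay”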

T1 sequence (P18901 whole entry): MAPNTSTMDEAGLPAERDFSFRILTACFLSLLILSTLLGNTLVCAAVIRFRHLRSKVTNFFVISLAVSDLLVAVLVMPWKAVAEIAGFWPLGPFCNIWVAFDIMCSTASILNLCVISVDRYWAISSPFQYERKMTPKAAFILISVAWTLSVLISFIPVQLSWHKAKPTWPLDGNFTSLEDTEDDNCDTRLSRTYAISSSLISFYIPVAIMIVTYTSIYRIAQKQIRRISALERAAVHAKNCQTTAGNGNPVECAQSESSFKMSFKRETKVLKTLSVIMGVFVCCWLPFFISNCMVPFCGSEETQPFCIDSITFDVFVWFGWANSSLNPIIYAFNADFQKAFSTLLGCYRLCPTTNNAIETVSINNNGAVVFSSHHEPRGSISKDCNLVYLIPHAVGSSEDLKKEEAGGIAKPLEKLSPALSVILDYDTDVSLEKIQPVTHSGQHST

SMILES: CN1CCc2cc(Cl)c(O)cc2C(c2ccc([125I])cc2)C1 (stereo not given)
- Biodistribution (Rattus norvegicus [3]): 1.31%
- Biodistribution (Rattus norvegicus [4]): 0.11%
- Biodistribution (Rattus norvegicus [5]): 2.27%
- Biodistribution (Rattus norvegicus [6]): 3.46%
- Biodistribution (Rattus norvegicus [7]): 9.62%
- Ratio (Rattus norvegicus [8]): 7.35%
- Biodistribution (Rattus norvegicus [9]): 9.25%
- Biodistribution (Rattus norvegicus [10]): 0.55%
- Biodistribution (Rattus norvegicus [11]): 0.18%
- Biodistribution (Rattus norvegicus [12]): 1.97%
- Biodistribution (Rattus norvegicus [13]): 0.56%
- Biodistribution (Rattus norvegicus [14]): 5.98%
- Biodistribution (Rattus norvegicus [15]): 0.67%
- Biodistribution (Rattus norvegicus [16]): 0.38%
- Biodistribution (Rattus norvegicus [17]): 7.43%
- Ratio (Rattus norvegicus [18]): 3.08%
- Biodistribution (Rattus norvegicus [19]): 17.1%
- Biodistribution (Rattus norvegicus [20]): 19.07%
- Biodistribution (Rattus norvegicus [21]): 2.73%
- Biodistribution (Rattus norvegicus [22]): 2.79%
- Biodistribution (Rattus norvegicus [23]): 34.22%
- Biodistribution (Rattus norvegicus [24]): 1.47%
- Ratio (Rattus norvegicus [25]): 6.19%
- Biodistribution (Rattus norvegicus [26]): 8.55%
- Biodistribution (Rattus norvegicus [27]): 14.72%
- Biodistribution (Rattus norvegicus [28]): 2.28%
- Kd (D(1A) dopamine receptor [29]): 1.43 nM
- Biodistribution (Rattus norvegicus [30]): 2.09%
- Biodistribution (Rattus norvegicus [31]): 1.83%
- Biodistribution (Rattus norvegicus [32]): 0.04%
- Biodistribution (Rattus norvegicus [33]): 12.32%
- Biodistribution (Rattus norvegicus [34]): 0.06%
- Biodistribution (Rattus norvegicus [35]): 1.4%
- Biodistribution (Rattus norvegicus [36]): 35.68%

SMILES: CN1CCc2ccc(O)cc2[C@@H](c2ccccc2)C1
- Kd (D(1A) dopamine receptor [37]): 197 nM

SMILES: O=C(c1ccc(F)cc1)C1CCN(CCn2c(=O)[nH]c3ccccc3c2=O)CC1 [KETANSERIN]
- Ki (D(1A) dopamine receptor [38]): > 3000 nM

SMILES: CN1CCc2cc(Cl)c(O)cc2C(c2ccc(I)cc2)C1 (racemic)
- Ki (D(1A) dopamine receptor [1]): 1.71 nM

The next lines start with the values.

- Ki (D(1A) dopamine receptor [1]): 13.4 nM
- Kd (Rattus norvegicus [2]): 0.7 nM
SMILES: CN1CCc2cc(I)c(O)cc2[C@@H](c2ccccc2)C1 (racemic)

- Kd (Rattus norvegicus [2]): 0.36 nM
SMILES: CN1CCc2cc(Cl)c(O)cc2[C@@H](c2ccccc2)C1 [SCH-23390]
